System: MS2 coat protein
Test: apparent Kd, MS2 coat protein; higher = weaker binding; RNA-MaP array; FMN 200 µM where present
Procedure, shortened: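 Stalled E. coli RNA polymerase transcribed each design on Illumina sequencing-chip clusters. The clusters were titrated with SNAP-549-labelled MS2 coat protein, starting at 0.7 or 1.5 nM and doubling up to 3 µM, first without ligand and then with constant ligand, in 100 mM Tris-HCl pH 7.5, 80 mM KCl, 4 mM MgCl2, BSA, DTT, yeast tRNA and Tween-20. Green signal was normalised to red-channel RNA signal and to the control-cluster median Fmax. The apparent Kd is the median of filtered binding-curve fits made for each cluster.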

[1] = designed as: OFF switch for flavin mononucleotide, no ligand
[2] = ligand present: flavin mononucleotide, designed as: OFF switch for flavin mononucleotide
[3] = designed as: ON switch for flavin mononucleotide, no ligand
[4] = ligand present: flavin mononucleotide, designed as: ON switch for flavin mononucleotide

Row | Sequence | apparent Kd [1] | apparent Kd [2] | apparent Kd [3] | apparent Kd [4]
1 | GGGCCCGGUGUGAGGAUAUGGGCCCGGAAACGGGCCCAGAAGGCACAUGAGGAUCACCCAUGUAAGCCGGGCCC | 15.4 nM | 15.7 nM | – | –
2 | GGGCCGGUGGAGAAGGAGCGUGCGAAACGCAUGCUAGGAUAUCCACAUGAGGAUCACCCAUGUGGGAAUAUCUGGUUUUCACAG | 3.85 nM | 4.65 nM | – | –
3 | GGGCUCGGAGGAUAUACAUGAGGAUCACCCAUGUAGGGCUCGGGUAUUCUCGGGCUCUGUAGAAGGUCGGGCUC | 20.3 nM | 23.3 nM | – | –
4 | GGGCUGCGACGCAGCCCAACAAAACAUGAGGAUCACCCAUGUCAGGAUAUACCGAUGCAGCAUCUGUAGAAGGGACAGAUCCAA | 90.4 nM | 92.4 nM | – | –
5 | GGGUACAUCGGAGGAUAUCAUCUAAAUACAUGAGGAUCACCCAUGUCGAUGGAGACAUCGGAGAUUGAGAAGGCCGAUGUACCG | – | – | 5.06 nM | 5.23 nM
6 | GGGUACAUCGGAGGAUAUCAUGUAAAUACAUGAGGAUCACCCAUGUCGAUGGAGAAAUCGGAGAUUGAGAAGGCCGAUGUACCG | – | – | 16.9 nM | 7.1 nM
7 | GGGUACAUCGGAGGAUAUCAUGUAAAUACAUGAGGAUCACCCAUGUCGAUGGAGACAUCGGACAUUGAGAAGGCCGAUGUACCG | – | – | 29.2 nM | 5.79 nM
8 | GGGUACAUCGGAGGAUAUCAUGUAAAUACAUGAGGAUCACCCAUGUCGAUGGAGACAUCGGAGAUUGAGAAGGACGAUGUACCG | – | – | 320 nM | 14 nM
9 | GGGUACAUCGGAGGAUAUCAUGUAAAUACAUGAGGAUCACCCAUGUCGAUGGAGACAUCUGAGAUUGAGAAGGCCGAUGUACCG | – | – | 19.4 nM | 6.45 nM
10 | GGGUACAUCGGAGGAUAUCAUGUAAAUACAUGAGGAUCACCCAUGUCGAUGGUGACAUCGGAGAUUGAGAAGGCCGAUGUACCG | – | – | 245 nM | 9.37 nM
11 | GGGUACAUCUGAGGAUAUCAUGUAAAUACAUGAGGAUCACCCAUGUCGAUGGAGACAUCGGAGAUUGAGAAGGCCGAUGUACCG | – | – | 263 nM | 14 nM
12 | GGGUACGUUUCGUAGCAGUGUCAUCGAGAAGGCCCUGACAUGAGGAUCACCCAUGUUGUUACAUGGGAGGAUAUCGAUGAUUUU | – | – | 19.1 nM | 6.06 nM
13 | GGGUAGAUCCGAGGAUAUACAAUCCGGAAACGGUACAUGAGGAUCACCCAUGUAGAAGGCGGAUCUACAGGUACUAAAGUACCC | 6.32 nM | 8.65 nM | – | –
14 | GGGUGAGCUCAAGGAUAUCCAAAUCGGUUACAUGAGGAUCACCCAUGUCCGGGCGAAUAAAGGCCGGAGAAGGUGAGGGCCCUC | – | – | 67.5 nM | 180 nM
15 | GGGUUUGGUGUGAGGAUAUGUUUGGGUAAACCCGGGCAGAAGGCACAUGAGGAUCACCCAUGUAAGCCGGGCCC | 14.9 nM | 14.7 nM | – | –
16 | GGUACCAACACAGGAUAUGCAAUCCUUUGGGUUGCAGAAGGGUGAAACAUGAGGAUCACCCAUGUGGUGCCAGGGCGUGAGCCC | – | – | 1290 nM | 104 nM
17 | GGUACCAACACAGGAUAUGCUUUCCUUUGGGAAGCAGAAGGGUGAAAACAUGAGGAUCACCCAUGUGGUACCGGGCGUGAGCCC | – | – | 534 nM | 39 nM
18 | GGUACCAUCACAGGAUAUGCUAUCCUUUGGGUAGCAGAAGGGUGUAACAUGAGGAUCACCCAUGUGGUGCCAGGGCGUGAGCCC | – | – | 496 nM | 49.9 nM
19 | GGUACCAUCACAGGAUAUGCUUUCCUUUGGGAAGCAGAAGGGUGUAACAUGAGGAUCACCCAUGUGGUGCCAGGGCGUGGGCCC | – | – | 212 nM | 19.2 nM
20 | GGUACGCAUGUAGGAUAUCGAGCUCAAAGAGCUCGAGAAGGACAUGAGGAUCACCCAUGUCGUCACAGACAGUGACGGCGUACC | 20 nM | 38.7 nM | – | –
21 | GGUACUCAAAGAGUACAAGAAAGAACAUGAGGAUCACCCAUGUAGGAUAUGCUACUCAAAGAGUAGCAGAAGGACAUGUGCAGC | 30.6 nM | 103 nM | – | –
22 | GGUACUCAAAGAGUACCAAGACGAACAUGAGGAUCACCCAUGUAGGAUAUGCUACUCAAAGAGUAGCAGAAGGACAUGUGCCUA | 17.1 nM | 107 nM | – | –
23 | GGUACUCAAAGAGUACCAAUACGAACAUGAGGAUCACCCAUGUAGGAUAUGCUACUCAAAGAGUAGCAGAAGGACAUGCGCCUA | 18.2 nM | 106 nM | – | –

From the EternaBench riboswitch data
